Reference: paper PMC9976451 (The Journal of Biological Chemistry, 2023)
Read-outs that look alike come from different tables or passages of the source.

What was measured:
human BCKDK [1] = biological target: T1, human BCKDK (Homo sapiens, UniProt O14874); experiment: BCKDK biochemical assay; conditions: for maximum BCKDK inhibition in the biochemical assay: plateau of inhibition curve
Summary of the method: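 BCKDK freed of MBP tag by TEV cleavage. 11-point half-log test compound series (final 300 μM to 3 nM, 1% DMSO), in duplicate. Reaction started with 50 nM lipoylated fusion substrate plus 15 or 200 μM ATP; 90 min at RT. EDTA stop; Eu-anti-His/anti-pE1/ULight TR-FRET read at 665 nm. IC50 from four-parameter logistic fit.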

PDK1 = PDK1 (Homo sapiens, UniProt Q15118); experiment: PDK1 biochemical assay
Summary of the method: (§1)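 Kinetic fluorescence assay (ex 360/em 485 nm) at 30 °C for 240 min using N-terminal GST-tagged kinase at 10 nM. PDK1 (aa 1–436): 6.0 μM ATP, 15 μM AQT0895. PDK4 (aa 1–411): 97 μM ATP, AQT0872. Eleven threefold dilutions (100 μM–1.7 nM final, 2% DMSO), run in duplicate, with a 30 min preincubation before enzyme. No-enzyme background subtracted. IC50 by four-parameter fit of initial rates.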

AT1R = conditions: read-out: AT1R Kd; cited from earlier work
human BCKDK [2] = biological target: T1, human BCKDK; assay type: binding
Summary of the method: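 BCKDK biotinylated with BirA during TEV cleavage, then immobilized. At least six twofold dilutions injected at 30 μl/min: 120 s association, ≥300 s dissociation. Double reference subtraction using blank injections. For competition, the same series was run with 20 μM radicicol or 20 μM BT2 in running buffer; reduced signal was read as shared site.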

BCKDK = conditions: read-out: Ki as ATP competitive inhibitor of BCKDK; cited from earlier work
PDK4 = PDK4 (Homo sapiens, UniProt Q16654); experiment: PDK4 biochemical assay
Summary of the method: as §1

[3] = system: BCKD–BCKDK complex purified from rat liver; conditions: read-out: in vitro IC50 to inhibit the BCKD–BCKDK complex, 500 μM ATP; cited from earlier work
[4] = Biochemical IC50, ATP concentration of 15 μM
[5] = Biochemical IC50 at 200 μM ATP, 200 μM ATP

Chain of PDK4 (Q16654 whole entry): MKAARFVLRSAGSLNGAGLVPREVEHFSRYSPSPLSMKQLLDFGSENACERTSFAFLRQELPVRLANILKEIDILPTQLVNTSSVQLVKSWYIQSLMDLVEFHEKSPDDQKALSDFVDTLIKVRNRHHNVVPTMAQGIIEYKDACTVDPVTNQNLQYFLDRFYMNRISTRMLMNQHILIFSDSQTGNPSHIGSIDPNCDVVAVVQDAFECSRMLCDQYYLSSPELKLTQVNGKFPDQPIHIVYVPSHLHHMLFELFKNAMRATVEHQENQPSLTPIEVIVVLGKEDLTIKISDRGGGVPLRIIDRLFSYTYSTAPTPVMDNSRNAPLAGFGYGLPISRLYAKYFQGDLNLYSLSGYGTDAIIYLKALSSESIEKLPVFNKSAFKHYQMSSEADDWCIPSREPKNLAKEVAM
Chain of PDK1 (Q15118 29-436): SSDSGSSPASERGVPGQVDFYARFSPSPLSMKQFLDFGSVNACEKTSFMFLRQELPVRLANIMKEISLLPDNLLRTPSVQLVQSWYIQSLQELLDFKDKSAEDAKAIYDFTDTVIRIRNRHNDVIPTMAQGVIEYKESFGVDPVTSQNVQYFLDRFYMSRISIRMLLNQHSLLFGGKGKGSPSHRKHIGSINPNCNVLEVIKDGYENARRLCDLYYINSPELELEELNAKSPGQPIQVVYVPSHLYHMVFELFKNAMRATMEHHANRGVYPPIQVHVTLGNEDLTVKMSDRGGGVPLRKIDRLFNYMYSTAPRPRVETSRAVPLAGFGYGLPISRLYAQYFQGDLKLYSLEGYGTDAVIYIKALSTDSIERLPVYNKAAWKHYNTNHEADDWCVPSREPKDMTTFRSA

| Structure (SMILES) | IC50 (human BCKDK [1]; [4]) [µM] | IC50 (human BCKDK [1]; [5]) [µM] | maximum BCKDK inhibition in the biochemical assay (human BCKDK [1]) [%] | other results |
| --- | --- | --- | --- | --- |
| CCC1CN(Cc2ccc(-c3ccccc3-c3nnn[nH]3)cc2)c2ncccc2O1 (racemic) [racemic, 4-((2'-(1H-tetrazol-5-yl)-[1,1′-biphenyl]-4-yl)methyl)-2-ethyl-3,4-dihydro-2H-pyrido[3,2-b][1,4]oxazine] | – | – | – | IC50 (human BCKDK [1]; in vitro biochemical activity): 0.011 ± 0.0025 µM |
| Nc1ncnc2c1ncn2[C@@H]1O[C@H](COP(=O)(O)OP(=O)(O)OP(=O)(O)O)[C@@H](O)[C@H]1O [ATP] | – | – | – | Km (human BCKDK [1]; read-out: Km of ATP, determined in the biochemical assay format): 13.6 ± 0.32 µM |
| O=C(O)c1sc2cc(Cl)ccc2c1Cl [BT2, 3,6-dichlorobenzo[b]thiophene-2-carboxylic acid] | 0.96 ± 0.33 | 0.9 ± 0.37 | ~75 | IC50 (PDK1): 79 µM |
| CCC1CN(Cc2ccc(-c3ccccc3-c3nnn[nH]3)cc2)c2ncccc2O1 (centres unmarked) [compound 1, 4-((2'-(1H-tetrazol-5-yl)-[1,1′-biphenyl]-4-yl)methyl)-2-ethyl-3,4-dihydro-2H-pyrido[3,2-b][1,4]oxazine] | 0.0069 ± 0.0025 | 0.021 ± 0.006 | 100 | – |
| CCC1CN(Cc2ccc(-c3ccccc3-c3nnn[nH]3)cc2)c2ncccc2O1 (centres unmarked) [compound 1∗, 4-((2'-(1H-tetrazol-5-yl)-[1,1′-biphenyl]-4-yl)methyl)-2-ethyl-3,4-dihydro-2H-pyrido[3,2-b][1,4]oxazine] | – | – | – | IC50 (human BCKDK [1]; in vitro biochemical activity): 0.032 ± 2e-05 µM |
| COc1ccc(-c2nnn[nH]2)cc1 [fragment 1, 5-(4-methoxyphenyl)-1H-tetrazole] | 205 ± 51 | 232 ± 28 | – | – |
| Cc1ccc(-c2ccccc2-c2nnn[nH]2)cc1 [fragment 2, 5-(4′-methyl-[1,1′-biphenyl]-2-yl)-1H-tetrazole] | 37.3 ± 7.1 | 38.7 ± 3.7 | – | – |
| CCCc1nc(C(C)(C)O)c(C(=O)O)n1Cc1ccc(-c2ccccc2-c2nnn[nH]2)cc1 [olmesartan acid] | – | – | – | Kd (AT1R): 0.0069 µM; IC50 (human BCKDK [1]; read-out: In vitro IC50, Supplementary Table 1, BDK inhibition): 43.7 µM |
| C[C@@H]1C[C@H]2O[C@@H]2/C=C\C=C\C(=O)Cc2c(Cl)c(O)cc(O)c2C(=O)O1 [radicicol] | 25 ± 3.8 | 110 ± 21 | 100 | Kd (human BCKDK [2]): 1.47 µM |
| CCCCC(=O)N(Cc1ccc(-c2ccccc2-c2nnn[nH]2)cc1)[C@H](C(=O)O)C(C)C [valsartan] | 1.7 ± 1.9 | 7.7 ± 4.4 | 100 | Ki (BCKDK): 1.36 µM; IC50 (PDK4): 78 µM; IC50 [3]: 37.3 µM |
